Experimental data: ChEMBL document CHEMBL1781887, “Sulfoximine-substituted trifluoromethylpyrimidine analogs as inhibitors of proline-rich tyrosine kinase 2 (PYK2) show reduced hERG activity” (Bioorg Med Chem Lett, 2009)
pIC50: −log10 of the molar value. Blank lines part the entries; values can stand above or below the compound they belong to.

Tests used:
[1] = (§1) Apparent permeability from apical to basolateral side of MDCK cells; assay type: ADME, cell-based, Canis lupus familiaris; conditions: dog
Outline: (§2)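 Madin–Darby canine kidney cell monolayers. Permeability measured in the apical-to-basolateral direction and reported as Papp.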

hERG (KCNH2) = hERG (KCNH2) (Homo sapiens, UniProt Q12809); experiment: Inhibition of [3H]dofetilide binding to human ERG expressed in HEK293 cells at 10 uM; assay type: cell-based; conditions: HEK293 cells that express human ERG, probe [3H]dofetilide
Chain of hERG (KCNH2) (Q12809 whole entry): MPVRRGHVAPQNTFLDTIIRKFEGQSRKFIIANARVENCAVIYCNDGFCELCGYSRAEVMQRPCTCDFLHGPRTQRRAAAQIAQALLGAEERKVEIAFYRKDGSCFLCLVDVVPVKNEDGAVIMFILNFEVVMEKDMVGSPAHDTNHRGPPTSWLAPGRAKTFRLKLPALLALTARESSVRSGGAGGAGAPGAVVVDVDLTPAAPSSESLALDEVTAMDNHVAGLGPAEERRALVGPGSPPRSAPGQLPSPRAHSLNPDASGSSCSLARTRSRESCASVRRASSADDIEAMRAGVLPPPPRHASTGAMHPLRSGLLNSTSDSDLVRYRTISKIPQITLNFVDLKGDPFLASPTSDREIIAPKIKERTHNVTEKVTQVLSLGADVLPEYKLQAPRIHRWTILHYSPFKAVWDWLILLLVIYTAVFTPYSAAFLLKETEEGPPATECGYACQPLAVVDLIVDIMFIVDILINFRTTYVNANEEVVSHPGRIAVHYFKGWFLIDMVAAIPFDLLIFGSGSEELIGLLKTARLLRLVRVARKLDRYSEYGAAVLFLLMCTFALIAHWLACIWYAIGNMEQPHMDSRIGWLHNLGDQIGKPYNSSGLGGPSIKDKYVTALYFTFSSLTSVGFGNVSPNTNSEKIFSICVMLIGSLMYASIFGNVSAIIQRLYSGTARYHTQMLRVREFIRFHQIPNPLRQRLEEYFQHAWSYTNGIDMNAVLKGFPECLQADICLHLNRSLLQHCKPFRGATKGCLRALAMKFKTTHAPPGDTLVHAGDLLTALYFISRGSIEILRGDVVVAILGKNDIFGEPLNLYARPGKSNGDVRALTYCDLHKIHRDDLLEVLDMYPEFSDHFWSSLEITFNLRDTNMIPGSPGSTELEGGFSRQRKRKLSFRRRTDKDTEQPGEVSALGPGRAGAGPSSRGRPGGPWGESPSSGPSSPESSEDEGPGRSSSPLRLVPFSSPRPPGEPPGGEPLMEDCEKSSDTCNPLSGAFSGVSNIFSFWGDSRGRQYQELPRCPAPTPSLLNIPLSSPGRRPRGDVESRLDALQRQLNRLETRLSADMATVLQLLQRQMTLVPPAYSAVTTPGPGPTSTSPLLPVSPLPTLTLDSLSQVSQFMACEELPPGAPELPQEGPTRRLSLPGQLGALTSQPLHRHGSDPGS

[2] = target: T1, Protein-tyrosine kinase 2-beta (Homo sapiens, UniProt Q14289); experiment: Inhibition of PYK2 assessed as reduction in peptide substrate phosphorylation by fluorimetric method
T1 sequence (Q14289 whole entry): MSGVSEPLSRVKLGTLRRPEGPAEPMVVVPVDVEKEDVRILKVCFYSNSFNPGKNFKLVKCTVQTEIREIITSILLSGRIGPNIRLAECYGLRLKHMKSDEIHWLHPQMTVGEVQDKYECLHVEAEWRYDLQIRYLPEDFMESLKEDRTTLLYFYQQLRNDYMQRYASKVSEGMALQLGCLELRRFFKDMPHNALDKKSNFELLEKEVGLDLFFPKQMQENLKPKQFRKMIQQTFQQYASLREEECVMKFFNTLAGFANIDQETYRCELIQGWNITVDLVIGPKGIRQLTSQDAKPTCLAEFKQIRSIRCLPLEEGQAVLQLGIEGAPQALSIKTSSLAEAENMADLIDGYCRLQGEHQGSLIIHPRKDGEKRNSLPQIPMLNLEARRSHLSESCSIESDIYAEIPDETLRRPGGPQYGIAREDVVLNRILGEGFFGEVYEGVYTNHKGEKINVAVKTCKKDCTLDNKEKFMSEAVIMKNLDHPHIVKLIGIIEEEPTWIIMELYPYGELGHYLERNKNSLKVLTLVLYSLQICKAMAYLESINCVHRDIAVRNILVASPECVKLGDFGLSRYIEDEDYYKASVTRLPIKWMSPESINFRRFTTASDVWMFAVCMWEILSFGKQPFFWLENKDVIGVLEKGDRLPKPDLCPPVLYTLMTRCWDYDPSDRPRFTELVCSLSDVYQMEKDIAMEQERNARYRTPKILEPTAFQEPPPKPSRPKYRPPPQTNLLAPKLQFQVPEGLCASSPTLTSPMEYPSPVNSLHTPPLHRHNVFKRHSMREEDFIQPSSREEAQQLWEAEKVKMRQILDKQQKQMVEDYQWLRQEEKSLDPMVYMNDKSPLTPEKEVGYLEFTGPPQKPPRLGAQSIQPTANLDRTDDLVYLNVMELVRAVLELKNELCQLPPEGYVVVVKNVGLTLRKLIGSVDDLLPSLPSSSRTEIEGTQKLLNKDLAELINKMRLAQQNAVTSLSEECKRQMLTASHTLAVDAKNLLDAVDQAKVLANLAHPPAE

[3] = target: T1, Protein-tyrosine kinase 2-beta; experiment: Inhibition of PYK2 by PYK2-LI-COR cellular assay
[4] = Hepatic extraction ratio in human liver microsomes; assay type: ADME, Microsome; conditions: read-out: ERH
[5] = Clearance in Sprague-Dawley rat at 1 mg/kg, iv; assay type: ADME, organism-based; design: dose 1 mg/kg, route intravenous; conditions: in vivo
Outline: (§3)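 Sprague–Dawley rats given 1.0 mg/kg iv. CL and Vdss obtained by non-compartmental fit of the plasma concentration–time profiles. Values are means of two experiments.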

[6] = Fraction unbound in rat plasma at 1 ug/mL; assay type: ADME, cell-free
Outline: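 Rat plasma protein binding measured in vivo at a drug concentration of 1 μg/mL. Result expressed as fraction unbound (fu).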

[7] = Lipophilicity, log D of the compound at pH 7.4; assay type: physicochemical; conditions: buffer
[8] = Mean residence time in Sprague-Dawley rat; assay type: ADME, organism-based; conditions: in vivo
[9] = Volume of distribution at steady state in Sprague-Dawley rat at 1 mg/kg, iv; assay type: ADME, organism-based; design: dose 1 mg/kg, route intravenous; conditions: in vivo, read-out: Vdss; outline: as §3
MDCK = experiment: as §1; assay type: ADME, cell-based, Canis lupus familiaris; conditions: dog; outline: as §2
[10] = Cmax in Sprague-Dawley rat at 10 mg/kg, po; assay type: ADME, organism-based; design: dose 10 mg/kg, route oral; conditions: in vivo
Outline: (§4)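 Sprague–Dawley rats given a single 10 mg/kg oral dose. Cmax and AUCinf taken from the plasma concentration–time profile. Cave calculated as AUCinf divided by the dosing interval in h. Free concentration refers to the unbound fraction in plasma. Values are means of two experiments.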

[11] = AUC (infinity) in Sprague-Dawley rat at 10 mg/kg, po; assay type: ADME, organism-based; design: time infinity, dose 10 mg/kg, route oral; conditions: plasma; outline: as §4
[12] = Oral bioavailability in Sprague-Dawley rat at 10 mg/kg, po; assay type: ADME, organism-based; conditions: in vivo
Rattus norvegicus = experiment: Average free plasma concentration in Sprague-Dawley rat at 10 mg/kg, po; assay type: ADME, organism-based; design: dose 10 mg/kg, route oral; conditions: in vivo; outline: as §4

SMILES: CC[S+]([O-])(=NC)c1ccc(Nc2ncc(C(F)(F)F)c(N[C@@H]3CCC[C@H]3N(C)C)n2)cc1 (stereo partly drawn)
pIC50 [2]: 7.68
pIC50 [3]: 7.62
hepatic extraction ratio [4]: 0.58
Papp A→B [1]: 7.8 ×10⁻⁶ cm/s
inhibition at 10 µM (hERG (KCNH2)): 2%

SMILES: CN(c1ccccc1CNc1nc(Nc2ccc3c(c2)CC(=O)N3)ncc1C(F)(F)F)S(C)(=O)=O
Papp A→B [1]: 9.2 ×10⁻⁶ cm/s
inhibition at 10 µM (hERG (KCNH2)): 41%

SMILES: CC(C)N=[S+](C)([O-])c1ccc(Nc2ncc(C(F)(F)F)c(N[C@@H]3CCC[C@H]3N(C)C)n2)cc1 (mixture of isomers)
pIC50 [2]: 7.66
pIC50 [3]: 7.47
hepatic extraction ratio [4]: 0.78
Papp A→B [1]: 6.6 ×10⁻⁶ cm/s
inhibition at 10 µM (hERG (KCNH2)): 8.4%

SMILES: CN(C)[C@@H]1CCC[C@H]1Nc1nc(Nc2ccc([S+](C)(=N)[O-])cc2)ncc1C(F)(F)F (mixture of isomers)
pIC50 [2]: 7.19
pIC50 [3]: 6.49
hepatic extraction ratio [4]: < 0.29
Papp A→B [1]: 1 ×10⁻⁶ cm/s
inhibition at 10 µM (hERG (KCNH2)): 12%

SMILES: CN=[S+](C)([O-])c1ccc(Nc2ncc(C(F)(F)F)c(N[C@@H]3CCC[C@H]3N(C)C)n2)cc1 (stereo in doubt; (R)-14a)
Papp (MDCK): 5.7 ×10⁻⁶ cm/s

SMILES: CN=[S+](C)([O-])c1ccc(Nc2ncc(C(F)(F)F)c(N[C@@H]3CCC[C@H]3N(C)C)n2)cc1 (stereo in doubt; (S)-14a)
Papp (MDCK): 5.1 ×10⁻⁶ cm/s
clearance [5]: 74 mL/min/kg
fraction unbound at 1 ug/mL [6]: 0.36
logD [7]: 1.7
MRT [8]: 2.3 h
Vd [9]: 13 L/kg
Cmax [10]: 720 nM
AUC(0-inf) [11]: 5 µM·h
bioavailability [12]: 100%
Cp(f) (Rattus norvegicus): 0.076 µM

SMILES: CCN=[S+](C)([O-])c1ccc(Nc2ncc(C(F)(F)F)c(N[C@@H]3CCC[C@H]3N(C)C)n2)cc1 (stereo in doubt; (S)-14b)
Papp (MDCK): 8.3 ×10⁻⁶ cm/s

Further lines, with some results ahead:

Papp A→B [1]: 4.8 ×10⁻⁶ cm/s
SMILES: CN(C)[C@@H]1CCC[C@H]1Nc1nc(Nc2ccc(S(=O)(=O)NC3CC3)cc2)ncc1C(F)(F)F
inhibition at 10 µM (hERG (KCNH2)): 76%

Papp A→B [1]: 5.3 ×10⁻⁶ cm/s
SMILES: CNS(=O)(=O)c1ccc(Nc2ncc(C(F)(F)F)c(N[C@@H]3CCC[C@H]3N(C)C)n2)cc1
inhibition at 10 µM (hERG (KCNH2)): 50%

Papp A→B [1]: 9.5 ×10⁻⁶ cm/s
clearance [5]: 42 mL/min/kg
fraction unbound at 1 ug/mL [6]: 0.3
logD [7]: 1.5
MRT [8]: 3.7 h
Vd [9]: 13 L/kg
SMILES: CN(C)[C@@H]1CCC[C@H]1Nc1nc(Nc2ccc(S(C)(=O)=O)cc2)ncc1C(F)(F)F

Papp A→B [1]: 4.4 ×10⁻⁶ cm/s
SMILES: CN=[S+](C)([O-])c1ccc(Nc2ncc(C(F)(F)F)c(N[C@@H]3CCC[C@H]3N(C)C)n2)cc1 (mixture of isomers)

Papp A→B [1]: 4.7 ×10⁻⁶ cm/s
SMILES: CCN=[S+](C)([O-])c1ccc(Nc2ncc(C(F)(F)F)c(N[C@@H]3CCC[C@H]3N(C)C)n2)cc1 (mixture of isomers)
inhibition at 10 µM (hERG (KCNH2)): 5.9%

Papp (MDCK): 9.3 ×10⁻⁶ cm/s
SMILES: CCN=[S+](C)([O-])c1ccc(Nc2ncc(C(F)(F)F)c(N[C@@H]3CCC[C@H]3N(C)C)n2)cc1 (stereo in doubt; (R)-14b)
